Data set [1] concerns the target T1, N1L (Vaccinia virus, UniProt Q49PX0).
T1 sequence (Q49PX0 whole entry): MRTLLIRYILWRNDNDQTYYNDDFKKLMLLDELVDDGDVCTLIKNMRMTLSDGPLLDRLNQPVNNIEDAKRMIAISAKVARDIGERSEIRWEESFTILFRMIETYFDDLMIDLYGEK
Put plainly: Displacement of FITC-conjugated BH3-Bak peptide from 1 uM Vaccinia virus recombinant N1L expressed in Escherichia coli BL21 (DE3) by fluorescence polarization assay. Further details: species or system Orthopoxvirus vaccinia. The gist of the method: (§1)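 Fluorescence polarization competition: N1L or Bcl-XL incubated with 10 nM BH3-Bak peptide and titrated ligand. Bcl-XL run on the same plate as N1L. N1L tested at several concentrations, none below 500 nM. Normalized polarization vs log ligand fit to a variable-slope dose-response curve for competitive IC50.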
In general terms: Polarisation of emitted light reports the rotation of a fluorescent probe.

The target of data set [2] is T1, N1L. Put plainly: Displacement of FITC-conjugated BH3-Bak peptide from 0.5 uM Vaccinia virus recombinant N1L expressed in Escherichia coli BL21 (DE3) by fluorescence polarization assay. Details: species or system Orthopoxvirus vaccinia. The gist of the method:
as §1

In data set [3] the target is T1, N1L. Put plainly: Displacement of FITC-conjugated BH3-Bak peptide from Vaccinia virus recombinant N1L expressed in Escherichia coli BL21 (DE3) by fluorescence polarization assay. Further details: species or system Orthopoxvirus vaccinia. The procedure, abridged:
as §1

Data set [4] has as its target N1L (Vaccinia virus) (UniProt Q49PX0). Put plainly: Binding affinity to Vaccinia virus recombinant N1L expressed in Escherichia coli BL21 (DE3) assessed as protein melting temperature at 106 uM by differential scanning calorimetry. The conditions noted are these: Orthopoxvirus vaccinia. The gist of the method:
(§2)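 DSC at 1 K/min scan rate under 3.0 atm. Samples in PBS with 1.0 mg/ml (71 μM) N1L, 2 or 5% DMSO, and compound at 71, 106 or 214 μM; DMSO-only reference. Melting temperature and enthalpy of unfolding (area under peak) taken from thermograms.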

Data set [5] has as its system Vaccinia virus. Put plainly: Antiviral activity against GFP-expressing Vaccinia virus WR infected in african green monkey CV1 cells after 2.5 days by fluorescence assay. It is filed as functional, organism-based. The conditions noted are these: Orthopoxvirus vaccinia, CV-1, 60 h.
Data set [6] is described as follows: Therapeutic index, ratio of TC50 for human HT1080 cells to EC50 for GFP-expressing Vaccinia virus WR infected in human HT1080 cells. It is filed as cell-based, HT-1080. The conditions noted are these: read-out: TI.
The nature of data set [7]: Therapeutic index, ratio of TC50 for african green monkey CV1 cells to EC50 for GFP-expressing Vaccinia virus WR infected in african green monkey CV1 cells. It is filed as cell-based, CV-1. The following applies: read-out: TI.
The nature of data set [8]: Cytotoxicity against african green monkey CV1 cells at >100 uM after 2.5 day by ATP lite assay. The conditions noted are these: chlorocebus aethiops, cv-1, 60 h. It is filed as cell-based.
For data set [9], the system named is Vaccinia virus. Put plainly: Antiviral activity against GFP-expressing Vaccinia virus WR infected in human HT1080 cells after 2.5 days by fluorescence assay. It is filed as functional, organism-based. The conditions noted are these: Orthopoxvirus vaccinia, HT-1080, 60 h.
The next data set relates to HT-1080. As to the kind of experiment: Cytotoxicity against human HT1080 cells at >100 uM after 2.5 day by ATP lite assay. The conditions noted are these: ht-1080, 60 h. It is filed as cell-based.
Data set [10] deals with N1L (Vaccinia virus) (UniProt Q49PX0). Put plainly: Binding affinity to Vaccinia virus recombinant N1L expressed in Escherichia coli BL21 (DE3) assessed as effect on enthalpy of protein unfolding at 106 uM by differential scanning calorimetry. The following applies: Orthopoxvirus vaccinia. The gist of the method:
as §2
For orientation: DSC measures the heat that a sample takes up or gives off during a temperature scan.

Data set [11] has the same target. As to the kind of experiment: Binding affinity to Vaccinia virus recombinant N1L expressed in Escherichia coli BL21 (DE3) assessed as effect on enthalpy of protein unfolding at 214 uM by differential scanning calorimetry. The following applies: Orthopoxvirus vaccinia. The gist of the method:
(§3)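 Differential scanning calorimetry of recombinant N1L at 1.0 mg/ml (71 μM) in PBS with 2 or 5% DMSO, plus 214 μM compound, against a DMSO-only reference. Scanned at 1 K/min under 3.0 atm. Melting temperature (Tm) is taken from the peak, and enthalpy of unfolding (ΔH) from the area under the DSC peak.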

For data set [12] the target is unchanged. Put plainly: Binding affinity to Vaccinia virus recombinant N1L expressed in Escherichia coli BL21 (DE3) assessed as protein melting temperature at 214 uM by differential scanning calorimetry. The following applies: Orthopoxvirus vaccinia. The procedure, abridged: as §3
A short description of data set [13]: Displacement of FITC-conjugated BH3-Bim peptide from Vaccinia virus N-terminal GST-fused F1L expressed in Escherichia coli BL21 (DE3) by fluorescence polarization assay. Further details: species or system Orthopoxvirus vaccinia. The gist of the method: (§4)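 Fluorescence polarization competition with 10 nM BH3-Bim peptide against F1L or Bcl-2, run alongside N1L, with titrated ligand and a variable-slope dose-response fit for IC50. F1L construct: residues 35–190 from vaccinia WR as N-terminal GST fusion, expressed in E. coli BL21(DE3) (500 μM IPTG, 20 °C, 18 h), finished on Superdex 200 in 20 mM Tris pH 8.0, 100 mM NaCl.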

The target in data set [14] is N1L (Vaccinia virus) (UniProt Q49PX0). As to the kind of experiment: Destabilizing effect on Vaccinia virus recombinant N1L expressed in Escherichia coli BL21 (DE3) assessed as decrease in equilibrium constant of protein dimerization at 100 uM by analytical ultracentrifugation. The conditions noted are these: Orthopoxvirus vaccinia. The procedure, abridged: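 Sedimentation equilibrium AUC of N1L in PBS at 0.45, 0.15 and 0.05 mg/ml, with 2% DMSO and compound at 50–100 μM. Spun at 20,000 rpm, 20 °C, 24 h. Data fit to a monomer–dimer or monomer–dimer–tetramer equilibrium model to obtain the dimerization KD.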

In the next data set the target is Bcl-2-like protein 1 (Homo sapiens, UniProt Q07817). As to the kind of experiment: Displacement of FITC-conjugated BH3-Bak peptide from human recombinant Bcl-XL expressed in Escherichia coli BL21 (DE3) by fluorescence polarization assay. The procedure, abridged: as §1
Chain of Bcl-2-like protein 1 (Q07817 whole entry): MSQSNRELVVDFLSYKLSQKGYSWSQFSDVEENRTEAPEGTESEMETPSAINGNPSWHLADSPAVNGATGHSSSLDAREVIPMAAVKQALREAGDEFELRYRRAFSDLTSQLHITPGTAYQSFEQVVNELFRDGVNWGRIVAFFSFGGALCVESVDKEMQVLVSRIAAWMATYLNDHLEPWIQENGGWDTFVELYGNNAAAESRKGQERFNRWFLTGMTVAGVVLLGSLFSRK
The target in data set [15] is N1L (Vaccinia virus) (UniProt Q49PX0). Put plainly: Binding affinity to Vaccinia virus recombinant N1L expressed in Escherichia coli BL21 (DE3) assessed as effect on enthalpy of protein unfolding at 71 uM by differential scanning calorimetry. The conditions noted are these: Orthopoxvirus vaccinia. The gist of the method:
as §2

Data set [16] has the same target. Put plainly: Binding affinity to Vaccinia virus recombinant N1L expressed in Escherichia coli BL21 (DE3) assessed as protein melting temperature at 71 uM by differential scanning calorimetry. The conditions noted are these: Orthopoxvirus vaccinia. The procedure, abridged: as §2
In data set [17] the target is Apoptosis regulator Bcl-2 (Homo sapiens, UniProt P10415). As to the kind of experiment: Displacement of FITC-conjugated BH3-Bim peptide from human recombinant Bcl-2 expressed in Escherichia coli BL21 (DE3) by fluorescence polarization assay. The procedure, abridged: as §4
Chain of Apoptosis regulator Bcl-2 (P10415 whole entry): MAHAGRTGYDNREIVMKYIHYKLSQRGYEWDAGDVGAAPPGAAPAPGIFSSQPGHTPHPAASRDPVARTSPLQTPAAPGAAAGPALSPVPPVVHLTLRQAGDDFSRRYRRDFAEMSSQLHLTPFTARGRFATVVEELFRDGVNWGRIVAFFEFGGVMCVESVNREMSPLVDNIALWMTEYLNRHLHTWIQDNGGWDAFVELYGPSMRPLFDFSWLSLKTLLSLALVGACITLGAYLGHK

The source made the active and inactive calls. The rule behind the calls is not given here.

Broadly, the IC50 is the concentration at which inhibition is half-maximal. For `COc1ccc2ccccc2c1-c1c(O)ccc2ccccc12`, the IC50 on N1L [1] is 3.6 µM; at N1L [2], 1.5 µM; at N1L [3] it was 1.5 µM.

As to `COc1cc(C(c2ccc(O)c(OC)c2)c2ccc(O)c(OC)c2)ccc1O`, the IC50 turned out to be 12.4 µM at N1L [1], 8.8 µM on N1L [2] and 8.8 µM on N1L [3].

As a reminder, the EC50 is the concentration that produces a half-maximal response. Consider `Oc1ccc(/C=N/c2ccccc2/N=C/c2ccc(O)c(O)c2)cc1O`, for which the Tm at N1L (Vaccinia virus) [4] came to 52.3 °C. Moreover, the values for the EC50 in the data set with Vaccinia virus [5] and with Vaccinia virus [9] were 13.2 µM and 10.9 µM, respectively. In addition, the values for the IC50 on N1L [1], on N1L [2] and on N1L [3] were 1.3 µM, 1.2 µM and 1.2 µM, respectively. Also, the selectivity ratio in [6] and in [7] was 5.6 each time. Moreover, the Activity entry (in [8]; in the data set on HT-1080) was “Non-toxic” throughout. Besides, the result at N1L (Vaccinia virus) [10] was inactive.

Regarding `COc1ccc(CCc2cc(OC)c(O)c(OC)c2)cc1`, the figures for the IC50 on N1L [1], on N1L [2] and at N1L [3] were 7.5 µM, 5 µM and 5 µM, respectively. For the same compound, at N1L (Vaccinia virus) [11], the result was inactive. Also, the Tm on N1L (Vaccinia virus) [12] came to 54.4 °C.

Turning to `COc1cc(-c2ccc3cc(OC)c(OC)c(OC)c3c2)cc(OC)c1OC`, the Tm at N1L (Vaccinia virus) [4] was determined as 56.3 °C. For the same compound, the half-maximal effective concentration (EC50) in the data set with Vaccinia virus [5] is 13.2 µM; in the data set with Vaccinia virus [9], 16.9 µM. Besides, the IC50 at N1L [1] came out at 1.6 µM; in [13], 1.7 µM; at N1L [2] it was 0.9 µM; at N1L [3], 0.9 µM. For the same compound, the Activity entry (in data set [8]; in the data set on HT-1080) was “Non-toxic” in each case. At N1L (Vaccinia virus) [14], the result was Active. Also, at N1L (Vaccinia virus) [10], the outcome was inactive.

Consider `Oc1ccc(/C=C/c2cc(O)cc(O)c2)cc1` [RESVERATROL], for which the figures for the 50% inhibitory concentration (IC50) on N1L [1], on Bcl-2-like protein 1 and on N1L [3] were 21.9 µM, 190 µM and 21.9 µM, respectively. Besides, on N1L (Vaccinia virus) [11], the outcome was inactive. Also, the Tm on N1L (Vaccinia virus) [12] is 54.2 °C.

As for `COc1cc(C(c2ccccc2)c2ccccc2)c2ccccc2c1O`, the IC50 was 2 µM on N1L [1], 1.8 µM on N1L [2] and 1.8 µM at N1L [3]. In addition, the result at N1L (Vaccinia virus) [15] was inactive. Moreover, the Tm at N1L (Vaccinia virus) [16] stood at 57.5 °C.

Take `Oc1cc(C(c2ccccc2)c2ccccc2)c2ccccc2c1O`: at N1L (Vaccinia virus) [4], the Tm came to 54.9 °C. The concentration for half-maximal inhibition (IC50) at N1L [1] turned out to be 1.9 µM; in data set [13] it was 1.4 µM; at N1L [2] it was 0.6 µM; at N1L [3], 0.6 µM. In addition, at N1L (Vaccinia virus) [14], the outcome was Active. Also, at N1L (Vaccinia virus) [10], the outcome was inactive.

Consider `COc1ccc(C(C)c2cc(OC)c(OC)c(OC)c2)cc1` (stereo not given), for which the half-inhibitory concentration (IC50) was 6.6 µM on N1L [1], 5.6 µM on N1L [2] and 5.6 µM on N1L [3]. Also, the selectivity ratio in data set [6] and in [7] was 50 each time. Moreover, the Activity result (in data set [8]; in the data set on HT-1080) was “Non-toxic” in each case.

`Oc1cc(Cc2ccccc2)c(Cc2ccccc2)cc1O`: the Tm on N1L (Vaccinia virus) [4] worked out at 48.6 °C. The IC50 in [17] is 4.7 µM; at N1L [1] it was 1.8 µM; in data set [13], 0.6 µM; on N1L [2], 0.9 µM; at Bcl-2-like protein 1 it was 8.5 µM; at N1L [3] it was 0.9 µM. The result on N1L (Vaccinia virus) [10] was inactive.

`COc1ccc(/C(=N/c2ccc(C)cc2)c2ccccc2)cc1`: the half-maximal inhibitory concentration (IC50) on N1L [1] and on N1L [3] was 1.7 µM in each case.

On to `COc1cc(C(=N\c2ccccc2)/C(=N/c2ccccc2)c2cc(OC)c(OC)c(OC)c2)cc(OC)c1OC`, for which the figures for the concentration for half-maximal inhibition (IC50) on N1L [1], on N1L [2] and on N1L [3] were 3.5 µM, 2.4 µM and 2.4 µM, respectively.

The values above are taken from ChEMBL document CHEMBL1157820, “Vaccinia virus virulence factor N1L is a novel promising target for antiviral therapeutic intervention” (J Med Chem, 2010).
